Laboratory results from ChEMBL document CHEMBL3286393 (J Med Chem, 2014).

Columns and labels:
Mus musculus [1] = test: Antiinflammatory activity in zymosan-induced peritonitis CD1 mouse model assessed as suppression of LTB4 level at 10 mg/kg, ip administered 30 mins before challenge measured 4 hrs post zymosan challenge relative to control
Mus musculus [2] = test: Antiinflammatory activity in zymosan-induced peritonitis CD1 mouse model assessed as suppression of LTC4 level at 10 mg/kg, ip administered 30 mins before challenge measured 30 mins post zymosan challenge relative to control; format: functional; conditions: route intraperitoneal
Method in brief: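 Male CD-1 mice (33−39 g, 8−9 weeks; n = 5−11 per group) dosed ip in 0.5 mL 0.9% saline with 2% DMSO 30 min before ip zymosan (0.5 mL of 2 mg/mL in saline). Killed by CO2 30 min after zymosan, peritoneum lavaged with 3 mL cold PBS pH 7.4. Cysteinyl-LTs in exudate supernatant by enzyme immunoassay; % inhibition vs vehicle.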

[3] = molecular target: T1, Polyunsaturated fatty acid lipoxygenase ALOX12 (Homo sapiens, UniProt P18054); test: Inhibition of 12-LO in human neutrophils
T1 sequence (P18054 whole entry): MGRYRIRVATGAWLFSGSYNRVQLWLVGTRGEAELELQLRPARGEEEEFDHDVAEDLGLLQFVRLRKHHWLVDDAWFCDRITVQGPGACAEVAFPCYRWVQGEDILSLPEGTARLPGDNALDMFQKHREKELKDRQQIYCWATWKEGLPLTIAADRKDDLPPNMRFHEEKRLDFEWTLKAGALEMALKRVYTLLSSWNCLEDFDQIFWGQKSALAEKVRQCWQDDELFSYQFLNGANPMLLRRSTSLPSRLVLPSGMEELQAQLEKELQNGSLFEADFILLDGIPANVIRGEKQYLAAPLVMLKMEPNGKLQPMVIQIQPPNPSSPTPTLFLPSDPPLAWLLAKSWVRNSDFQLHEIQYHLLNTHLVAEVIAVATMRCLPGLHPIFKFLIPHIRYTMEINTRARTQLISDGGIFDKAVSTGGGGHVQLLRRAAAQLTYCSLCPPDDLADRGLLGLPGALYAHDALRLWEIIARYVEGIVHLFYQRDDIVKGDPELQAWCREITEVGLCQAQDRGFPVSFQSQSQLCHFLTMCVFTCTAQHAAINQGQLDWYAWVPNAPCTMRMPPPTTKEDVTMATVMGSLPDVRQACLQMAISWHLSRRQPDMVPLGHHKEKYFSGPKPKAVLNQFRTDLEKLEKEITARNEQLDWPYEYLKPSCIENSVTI

[4] = molecular target: T2, Polyunsaturated fatty acid 5-lipoxygenase (Homo sapiens) (UniProt P09917); test: Inhibition of 5-LO in human neutrophils using arachidonic acid as substrate assessed as residual activity preincubated at 10 uM for 15 mins measured after 10 mins by HPLC analysis relative to control
T2 sequence (whole entry): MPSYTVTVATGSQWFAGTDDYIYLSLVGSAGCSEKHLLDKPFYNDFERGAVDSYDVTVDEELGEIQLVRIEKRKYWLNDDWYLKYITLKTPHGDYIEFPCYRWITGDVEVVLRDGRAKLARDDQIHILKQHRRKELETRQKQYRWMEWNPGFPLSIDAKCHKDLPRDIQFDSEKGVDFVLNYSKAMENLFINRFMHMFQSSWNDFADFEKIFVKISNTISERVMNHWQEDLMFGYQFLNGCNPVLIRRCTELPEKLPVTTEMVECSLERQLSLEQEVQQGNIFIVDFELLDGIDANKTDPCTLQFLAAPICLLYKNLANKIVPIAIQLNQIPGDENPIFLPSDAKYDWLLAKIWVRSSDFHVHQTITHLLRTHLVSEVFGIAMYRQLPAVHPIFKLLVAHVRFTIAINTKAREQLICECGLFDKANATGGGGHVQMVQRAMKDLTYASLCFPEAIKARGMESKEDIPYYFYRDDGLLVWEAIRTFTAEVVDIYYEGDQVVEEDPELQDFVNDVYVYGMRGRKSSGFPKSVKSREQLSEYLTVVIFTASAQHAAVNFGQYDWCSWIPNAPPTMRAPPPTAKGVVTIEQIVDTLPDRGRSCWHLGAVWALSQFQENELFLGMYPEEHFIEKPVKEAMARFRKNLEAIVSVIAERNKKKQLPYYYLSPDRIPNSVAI
Method in brief: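 Fresh human neutrophils, 1 × 10⁷/mL in PBS pH 7.4 with 1 mM CaCl2 and 1 mg/mL glucose, preincubated 15 min at 37 °C. Stimulated with 2.5 μM A23187 plus 20 μM arachidonic acid for 10 min at 37 °C; methanol stop. LTB4, its all-trans isomers and 5-H(P)ETE by HPLC.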

[5] = molecular target: Prostaglandin G/H synthase 1 (Homo sapiens, UniProt P23219); test: Inhibition of COX1-mediated […] in human platelets assessed as residual activity by measuring formation of 12-HHT from arachidonic acid preincubated at 10 uM for 5 mins measured after 5 mins by RP-HPLC analysis relative to control; values are per cent of control
[6] = molecular target: T3, Polyunsaturated fatty acid lipoxygenase ALOX15 (Homo sapiens, UniProt P16050); test: Inhibition of 15-LO-mediated 15-HETE formation in LPS-stimulated human monocytes preincubated for 15 mins before arachidonic acid substrate addition measured after 30 mins by UPLC-MS/MS analysis; format: cell-based
T3 sequence (P16050 whole entry): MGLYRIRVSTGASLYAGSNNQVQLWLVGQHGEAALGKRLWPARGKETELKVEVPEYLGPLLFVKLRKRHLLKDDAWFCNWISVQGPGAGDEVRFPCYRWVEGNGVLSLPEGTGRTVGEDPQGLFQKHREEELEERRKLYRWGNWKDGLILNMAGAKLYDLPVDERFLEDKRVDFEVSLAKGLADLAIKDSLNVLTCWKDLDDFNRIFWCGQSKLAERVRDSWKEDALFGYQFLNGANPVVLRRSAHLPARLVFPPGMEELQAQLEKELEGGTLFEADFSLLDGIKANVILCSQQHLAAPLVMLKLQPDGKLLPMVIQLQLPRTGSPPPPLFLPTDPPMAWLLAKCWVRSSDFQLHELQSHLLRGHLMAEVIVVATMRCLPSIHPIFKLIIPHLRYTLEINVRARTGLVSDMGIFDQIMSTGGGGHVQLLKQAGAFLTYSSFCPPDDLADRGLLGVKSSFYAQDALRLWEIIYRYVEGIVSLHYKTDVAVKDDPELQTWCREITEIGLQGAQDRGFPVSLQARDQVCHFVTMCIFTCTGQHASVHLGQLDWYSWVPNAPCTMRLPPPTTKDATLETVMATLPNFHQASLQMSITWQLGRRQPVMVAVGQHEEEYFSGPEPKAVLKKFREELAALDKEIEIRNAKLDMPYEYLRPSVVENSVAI

Monocyte = test: Inhibition of thromboxane B2 formation in LPS-stimulated human monocytes preincubated for 15 mins before arachidonic acid substrate addition measured after 30 mins by UPLC-MS/MS analysis; format: functional, cell-based
Method in brief: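 Fresh human monocytes (adherence-isolated, >85% CD14+; 5 × 10⁶/well) primed with LPS 1 μg/mL for 24 h. Washed, 15 min preincubation, then 2.5 μM A23187 plus 20 μM arachidonic acid for 30 min. Eicosanoids extracted and measured by UPLC-MS/MS, normalized to PGB1 as relative intensities. Two to three independent experiments.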

Prostaglandin G/H synthase 1, sequence (P23219 whole entry): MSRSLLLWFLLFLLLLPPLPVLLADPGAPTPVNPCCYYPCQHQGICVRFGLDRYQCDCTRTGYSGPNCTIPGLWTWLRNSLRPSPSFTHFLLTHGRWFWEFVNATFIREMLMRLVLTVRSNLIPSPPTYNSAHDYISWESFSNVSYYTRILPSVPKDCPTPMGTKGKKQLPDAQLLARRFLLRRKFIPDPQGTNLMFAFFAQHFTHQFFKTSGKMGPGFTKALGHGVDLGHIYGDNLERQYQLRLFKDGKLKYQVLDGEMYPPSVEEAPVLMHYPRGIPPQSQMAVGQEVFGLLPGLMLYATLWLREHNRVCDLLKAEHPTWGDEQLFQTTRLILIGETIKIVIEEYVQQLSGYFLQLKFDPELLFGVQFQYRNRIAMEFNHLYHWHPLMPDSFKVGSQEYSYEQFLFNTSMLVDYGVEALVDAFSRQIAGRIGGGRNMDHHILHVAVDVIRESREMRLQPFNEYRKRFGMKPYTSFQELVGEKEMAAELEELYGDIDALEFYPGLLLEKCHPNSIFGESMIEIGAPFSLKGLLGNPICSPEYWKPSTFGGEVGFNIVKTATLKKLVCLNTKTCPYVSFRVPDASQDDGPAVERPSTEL

COc1cc(/C=C/c2cc(/C=C/c3cc(CC=C(C)C)c(O)c(OC)c3)[nH]n2)cc(CC=C(C)C)c1O
inhibition in vivo at 10 mg/kg (Mus musculus [1]): 61%
inhibition in vivo at 10 mg/kg (Mus musculus [2]): 92%

COc1cc(/C=C/c2cc(-c3ccc(O)c(OC)c3)[nH]n2)ccc1O
IC50 [3]: 7.7 µM

COc1cc(/C=C/C(=O)CC(=O)/C=C/c2cc(CC=C(C)C)c(O)c(OC)c2)cc(CC=C(C)C)c1O
Activity [4]: 74.3%

COc1cc(/C=C/c2cc(/C=C/c3ccc(O)c(OC)c3)[nH]n2)ccc1O [CURCUMIN PYRAZOLE]
IC50 [3]: 7.3 µM
residual activity [5]: 82.3%

COc1cc(/C=C/C(=O)CC(=O)/C=C/c2ccc(O)c(OC)c2)ccc1O [CURCUMIN]
IC50 [6]: 1.2 µM
IC50 (Monocyte): 1.2 µM

COc1cc(CCC(=O)CC(=O)CCc2ccc(O)c(OC)c2)ccc1O [TETRAHYDROCURCUMIN]
Activity [4]: 70.1%
